Columns and labels:
Assay type in all cases: functional
HL-60(TB) = assay: Growth inhibition of human HL-60(TB) cells after 48 hrs by sulforhodamine B assay; details: HL-60, 48 h
Summary of the method: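 Run in the NCI 60 cell-line screen as the full 5-dose assay that follows initial single-dose testing; GI50 is read from the dose series.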

K562 = assay: Growth inhibition of human K562 cells after 48 hrs by sulforhodamine B assay; details: K562, 48 h
RPMI-8226 = assay: Growth inhibition of human RPMI8226 cells after 48 hrs by sulforhodamine B assay; details: RPMI-8226, 48 h
EKVX = assay: Growth inhibition of human EKVX cells after 48 hrs by sulforhodamine B assay
NCI-H226 = assay: Growth inhibition of human NCI-H226 cells after 48 hrs by sulforhodamine B assay; details: NCI-H226, 48 h
NCI-H322M = assay: Growth inhibition of human NCI-H322M cells after 48 hrs by sulforhodamine B assay
NCI-H460 = assay: Growth inhibition of human NCI-H460 cells after 48 hrs by sulforhodamine B assay; details: NCI-H460, 48 h
NCI-H522 = assay: Growth inhibition of human NCI-H522 cells after 48 hrs by sulforhodamine B assay; details: NCI-H522, 48 h
COLO 205 = assay: Growth inhibition of human COLO205 cells after 48 hrs by sulforhodamine B assay; details: COLO 205, 48 h
HCC 2998 = assay: Growth inhibition of human HCC2998 cells after 48 hrs by sulforhodamine B assay; details: HCC 2998, 48 h
HCT-15 = assay: Growth inhibition of human HCT15 cells after 48 hrs by sulforhodamine B assay; details: HCT-15, 48 h
KM12 = assay: Growth inhibition of human KM12 cells after 48 hrs by sulforhodamine B assay; details: KM12, 48 h
SF-268 = assay: Growth inhibition of human SF268 cells after 48 hrs by sulforhodamine B assay; details: SF-268, 48 h
SF-295 = assay: Growth inhibition of human SF295 cells after 48 hrs by sulforhodamine B assay; details: SF-295, 48 h
SNB-19 = assay: Growth inhibition of human SNB19 cells after 48 hrs by sulforhodamine B assay; details: SNB-19, 48 h
SNB-75 = assay: Growth inhibition of human SNB75 cells after 48 hrs by sulforhodamine B assay; details: SNB-75, 48 h
LOX IMVI = assay: Growth inhibition of human LOXIMVI cells after 48 hrs by sulforhodamine B assay
SK-MEL-2 = assay: Growth inhibition of human SK-MEL-2 cells after 48 hrs by sulforhodamine B assay; details: SK-MEL-2, 48 h
SK-MEL-28 = assay: Growth inhibition of human SK-MEL-28 cells after 48 hrs by sulforhodamine B assay; details: SK-MEL-28, 48 h
SK-MEL-5 = assay: Growth inhibition of human SK-MEL-5 cells after 48 hrs by sulforhodamine B assay; details: SK-MEL-5, 48 h
UACC-257 = assay: Growth inhibition of human UACC257 cells after 48 hrs by sulforhodamine B assay; details: UACC-257, 48 h
UACC-62 = assay: Growth inhibition of human UACC62 cells after 48 hrs by sulforhodamine B assay; details: UACC-62, 48 h
IGROV-1 = assay: Growth inhibition of human IGROV1 cells after 48 hrs by sulforhodamine B assay; details: IGROV-1, 48 h
OVCAR-3 = assay: Growth inhibition of human OVCAR3 cells after 48 hrs by sulforhodamine B assay; details: OVCAR-3, 48 h
OVCAR-4 = assay: Growth inhibition of human OVCAR4 cells after 48 hrs by sulforhodamine B assay; details: OVCAR-4, 48 h
SK-OV-3 = assay: Growth inhibition of human SKOV3 cells after 48 hrs by sulforhodamine B assay; details: SK-OV-3, 48 h
786-0 = assay: Growth inhibition of human 786-0 cells after 48 hrs by sulforhodamine B assay; details: 786-0, 48 h
CAKI-1 = assay: Growth inhibition of human Caki1 cells after 48 hrs by sulforhodamine B assay; details: CAKI-1, 48 h
SN12C = assay: Growth inhibition of human SN12C cells after 48 hrs by sulforhodamine B assay
T47D = assay: Growth inhibition of human T47D cells after 48 hrs by sulforhodamine B assay
[1] = read-out: pLC50 (the source's name) (converted)

`COc1cc(/C=C/c2cc3c(c(OC)c2)O[C@]2(C)CC[C@@H](O)C(C)(C)[C@H]2C3)cc(O)c1C/C=C(\C)CCC=C(C)C` was tested, and the GI50 (HL-60(TB)) was 1.51 µM, the CC50 (HL-60(TB); [1]) was 30.2 µM and the TGI (HL-60(TB); read-out: pTGI (converted)) was 6.61 µM. It also gave a GI50 (K562) of 1.2 µM, an LC50 (K562) of 22.9 µM and a TGI (K562; read-out: pTGI (converted)) of 4.07 µM. The GI50 (RPMI-8226) was 0.178 µM, the LC50 (RPMI-8226) was > 50.1 µM and the TGI (RPMI-8226; read-out: pTGI (converted)) was 1.55 µM. It also gave a GI50 (EKVX) of 2.09 µM, an LC50 (50% lethal concentration) (EKVX) of 32.4 µM and a TGI (EKVX; read-out: pTGI (converted)) of 10.7 µM. For the same compound, the GI50 (NCI-H226) was 5.89 µM, the LC50 (NCI-H226) was 25.7 µM and the TGI (NCI-H226; read-out: pTGI (converted)) was 12.3 µM. The GI50 (NCI-H322M) was 6.76 µM, the LC50 (NCI-H322M) was > 50.1 µM and the TGI (NCI-H322M; read-out: pTGI (converted)) was 18.6 µM. For the same compound, the GI50 (NCI-H460) was 1.32 µM, the LC50 (concentration killing 50% of cells) (NCI-H460) was 16.2 µM and the TGI (NCI-H460; read-out: pTGI (converted)) was 5.25 µM. The GI50 (NCI-H522) was 4.47 µM, the LC50 (NCI-H522) was 32.4 µM and the TGI (NCI-H522; read-out: pTGI (converted)) was 12.3 µM. It also gave a GI50 (COLO 205) of 0.562 µM, an LC50 (COLO 205) of 2.4 µM and a TGI (COLO 205; read-out: pTGI (converted)) of 1.17 µM. The GI50 (HCC 2998) was 1.7 µM, the LC50 (HCC 2998) was 22.4 µM and the TGI (HCC 2998; read-out: pTGI (converted)) was 10 µM. It also gave a GI50 (HCT-15) of 1.29 µM, an LC50 (HCT-15) of 17.8 µM and a TGI (HCT-15; read-out: pTGI (converted)) of 6.03 µM. The GI50 (KM12) was 1.35 µM, the LC50 (KM12) was 18.6 µM and the TGI (KM12; read-out: pTGI (converted)) was 6.03 µM. It also gave a GI50 (SF-268) of 2.45 µM, an LC50 (SF-268) of 21.4 µM and a TGI (SF-268; read-out: pTGI (converted)) of 9.33 µM. It also gave an LC50 (SF-295) of 3.89 µM, a GI50 (SF-295; read-out: GI50) of 0.19 µM and a GI50 (SF-295; read-out: pGI50 (converted)) of 0.186 µM. The TGI (SF-295; read-out: pTGI (converted)) was 0.871 µM, the GI50 (SNB-19) was 3.89 µM and the LC50 (SNB-19) was 41.7 µM. For the same compound, the TGI (SNB-19; read-out: pTGI (converted)) was 14.1 µM, the GI50 (SNB-75) was 3.63 µM and the LC50 (SNB-75) was 30.2 µM. The TGI (SNB-75; read-out: pTGI (converted)) was 11.7 µM, the GI50 (LOX IMVI) was 1.41 µM and the LC50 (LOX IMVI) was 15.8 µM. The TGI (LOX IMVI; read-out: pTGI (converted)) was 5.01 µM, the GI50 (SK-MEL-2) was 5.37 µM and the LC50 (SK-MEL-2) was 27.5 µM. The TGI (SK-MEL-2; read-out: pTGI (converted)) was 12 µM, the GI50 (SK-MEL-28) was 4.27 µM and the CC50 (SK-MEL-28; [1]) was 22.9 µM. For the same compound, the TGI (SK-MEL-28; read-out: pTGI (converted)) was 10.7 µM, the GI50 (SK-MEL-5) was 0.955 µM and the LC50 (SK-MEL-5) was 6.92 µM. The TGI (SK-MEL-5; read-out: pTGI (converted)) was 2.34 µM, the GI50 (UACC-257) was 6.76 µM and the LC50 (UACC-257) was 29.5 µM. The TGI (UACC-257; read-out: pTGI (converted)) was 14.1 µM, the GI50 (UACC-62) was 1.07 µM and the LC50 (50% lethal concentration) (UACC-62) was 13.8 µM. It also gave a TGI (UACC-62; read-out: pTGI (converted)) of 3.8 µM, a GI50 (IGROV-1) of 5.75 µM and an LC50 (IGROV-1) of 30.9 µM. For the same compound, the TGI (IGROV-1; read-out: pTGI (converted)) was 13.5 µM, the GI50 (OVCAR-3) was 3.63 µM and the LC50 (OVCAR-3) was 23.4 µM. The TGI (OVCAR-3; read-out: pTGI (converted)) was 10.5 µM, the GI50 (OVCAR-4) was 5.75 µM and the LC50 (OVCAR-4) was 28.8 µM. For the same compound, the TGI (OVCAR-4; read-out: pTGI (converted)) was 12.9 µM, the GI50 (SK-OV-3) was 3.24 µM and the LC50 (SK-OV-3) was > 50.1 µM. It also gave a TGI (SK-OV-3; read-out: pTGI (converted)) of 18.2 µM, a GI50 (786-0) of 0.123 µM and a CC50 (786-0; [1]) of 4.17 µM. The TGI (786-0; read-out: pTGI (converted)) was 0.363 µM, the GI50 (CAKI-1) was 1.12 µM and the LC50 (CAKI-1) was > 50.1 µM. It also gave a TGI (CAKI-1; read-out: pTGI (converted)) of 6.61 µM, a GI50 (SN12C) of 5.89 µM and an LC50 (SN12C) of 28.8 µM. For the same compound, the TGI (SN12C; read-out: pTGI (converted)) was 13.2 µM, the GI50 (T47D) was 2.29 µM and the LC50 (T47D) was 23.4 µM. For the same compound, the TGI (T47D; read-out: pTGI (converted)) was 9.12 µM.
